Measured values taken from ChEMBL document CHEMBL4610022, “Imidazolidine-2,4,5- and pirimidine-2,4,6-triones - New primary pharmacophore for soluble epoxide hydrolase inhibitors with enhanced water solubility” (Bioorg Med Chem Lett, 2020).
In brackets after ≈: the same amount, converted by molar mass.

What was measured:
[1] = biological target: T1, Bifunctional epoxide hydrolase 2 (Homo sapiens, UniProt P34913); test: Inhibition of human soluble epoxide hydrolase by kinetic fluorescent assay
T1 sequence (P34913 whole entry): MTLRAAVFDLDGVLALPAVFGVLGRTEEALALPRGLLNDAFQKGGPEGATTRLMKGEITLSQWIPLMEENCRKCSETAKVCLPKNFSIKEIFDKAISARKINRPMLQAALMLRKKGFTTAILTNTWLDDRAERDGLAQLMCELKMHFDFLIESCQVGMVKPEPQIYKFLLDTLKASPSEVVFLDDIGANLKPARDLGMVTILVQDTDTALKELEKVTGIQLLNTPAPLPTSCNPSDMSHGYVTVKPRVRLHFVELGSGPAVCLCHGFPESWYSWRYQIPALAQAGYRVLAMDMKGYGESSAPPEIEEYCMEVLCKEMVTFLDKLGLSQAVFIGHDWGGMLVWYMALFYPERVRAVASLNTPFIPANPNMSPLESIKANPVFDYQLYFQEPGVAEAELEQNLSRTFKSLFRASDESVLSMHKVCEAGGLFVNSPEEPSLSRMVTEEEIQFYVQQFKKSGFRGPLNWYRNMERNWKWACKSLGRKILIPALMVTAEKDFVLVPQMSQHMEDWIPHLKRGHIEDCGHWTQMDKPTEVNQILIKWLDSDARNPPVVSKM
Procedure, shortened: (§1)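 Kinetic fluorescent read-out of sEH activity; each reported value is the mean of three separate experiments.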

[2] = Solubility of compound in pH 7.4 sodium phosphate buffer; assay type: physicochemical
Procedure, shortened: (§2)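 Solubility measured in 0.1 M sodium phosphate buffer, pH 7.4, containing 1% DMSO.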

[3] = biological target: T1, Bifunctional epoxide hydrolase 2; test: Inhibition of human soluble epoxide hydrolase using cyano(2methoxy naphthalen-6-yl)methyl trans-(3-phenyloxyran-2-yl)methylcarbonate as substrate preincubated for 5 mins followed by substrate addition and measured after 10 mins by fluorescence based assay; procedure, shortened: as §1
[4] = Aqueous solubility of compound; assay type: physicochemical; procedure, shortened: as §2

SMILES	IC50 [1] [nM]	solubility [2] [µM]	IC50 [3] [nM]	solubility [4] [µM]
O=C(O)c1ccc(O[C@H]2CC[C@H](N3C(=O)C(=O)N(c4ccc(OC(F)(F)F)cc4)C3=O)CC2)cc1	7.7	210 (≈ 103 µg/mL)	–	–
CC(N1C(=O)C(=O)N(c2ccccc2F)C1=O)C12CC3CC(CC(C3)C1)C2 (stereo not given)	466	900 (≈ 333 µg/mL)	–	–
CC12CC3CC(C)(C1)CC(NC(=O)NC1C4CC5CC(C4)CC1C5)(C3)C2 (stereo not given)	–	20 (≈ 7.13 µg/mL)	9.6	–
O=C(NC12CC3CC(CC(Cl)(C3)C1)C2)N[C@H]1CC[C@H](Oc2ccc(C(=O)O)cc2)CC1	–	500 (≈ 223 µg/mL)	0.4	–
O=C(Nc1ccccc1F)NC1C2CC3CC(C2)CC1C3 (stereo not given)	1	85 (≈ 24.5 µg/mL)	–	–
O=C(O)c1ccc(O[C@H]2CC[C@H](N3C(=O)C(=O)N(C4CCCCCC4)C3=O)CC2)cc1	86.8	280 (≈ 120 µg/mL)	–	–
CC12CC3CC(C)(C1)CC(NC(=O)Nc1ccccc1F)(C3)C2	3.6	65 (≈ 20.6 µg/mL)	–	–
O=C(Nc1ccc(C23CC4CC(CC(C4)C2)C3)cc1)Nc1ccccc1F	–	85 (≈ 31 µg/mL)	–	–
O=C(NC1CCCCCC1)N[C@H]1CC[C@H](Oc2ccc(C(=O)O)cc2)CC1	4.5	100 (≈ 37.4 µg/mL)	–	–
O=C1C(=O)N(C2C3CC4CC(C3)CC2C4)C(=O)N1c1ccccc1F (stereo not given)	6130	250 (≈ 85.6 µg/mL)	–	–
O=C1C(=O)N(c2ccccc2F)C(=O)N1c1ccc(C23CC4CC(CC(C4)C2)C3)cc1	160	250 (≈ 105 µg/mL)	–	–
CC(NC(=O)Nc1ccccc1F)C12CC3CC(CC(C3)C1)C2 (stereo not given)	–	55 (≈ 17.4 µg/mL)	–	–
CCC(CC12CC3CC(CC(C3)C1)C2)NC(=O)NC12CC3CC(C)(C1)C[C@@](C)(C3)C2 (stereo not given in full)	–	40 (≈ 16.5 µg/mL)	13.8	–
O=C1C(=O)N(c2ccccc2F)C(=O)N1CC12CC3CC(CC(C3)C1)C2	311	350 (≈ 125 µg/mL)	–	–
O=C(NC12CC3CC(C1)C(=O)C(C3)C2)NC12CC3CC(C1)C(=O)C(C3)C2	12	1750 (≈ 624 µg/mL)	–	–
O=C(Nc1ccc(OC(F)(F)F)cc1)N[C@H]1CC[C@H](Oc2ccc(C(=O)O)cc2)CC1	–	–	–	5 (≈ 2.19 µg/mL)
CC12CC3CC(C)(C1)CC(N1C(=O)C(=O)N(c4ccccc4F)C1=O)(C3)C2	371	200 (≈ 74.1 µg/mL)	–	–
O=C(NCC12CC3CC(CC(C3)C1)C2)Nc1ccccc1F	0.7	65 (≈ 19.7 µg/mL)	–	–

Now from value to molecule:

IC50 [1] [nM]	solubility [2] [µM]	IC50 [3] [nM]	solubility [4] [µM]	SMILES
216	100 (≈ 46.7 µg/mL)	–	–	CCC(CC12CC3CC(CC(C3)C1)C2)N1C(=O)C(=O)N(C23CC4CC(C)(C2)C[C@@](C)(C4)C3)C1=O (stereo not given in full)
438	600 (≈ 398 µg/mL)	–	–	O=C1C(=O)N(CCC23CC4CC(CC(C4)C2)C3)C(=O)N1CCCCCCCCN1C(=O)C(=O)N(CCC23CC4CC(CC(C4)C2)C3)C1=O
294	900 (≈ 546 µg/mL)	–	–	O=C1C(=O)N(CCC23CC4CC(CC(C4)C2)C3)C(=O)N1CCCCN1C(=O)C(=O)N(CCC23CC4CC(CC(C4)C2)C3)C1=O
8.4	90 (≈ 59.7 µg/mL)	–	–	CCC(CC12CC3CC(CC(C3)C1)C2)N1C(=O)C(=O)N(CCCCN2C(=O)C(=O)N(C(CC)CC34CC5CC(CC(C5)C3)C4)C2=O)C1=O (stereo not given)
–	80 (≈ 42.1 µg/mL)	0.8	–	O=C(NCCCCCCNC(=O)NCCC12CC3CC(CC(C3)C1)C2)NCCC12CC3CC(CC(C3)C1)C2
8420	150 (≈ 61.6 µg/mL)	–	–	O=C1C2CC3CC1CC(N1C(=O)C(=O)N(C45CC6CC(C4)C(=O)C(C6)C5)C1=O)(C3)C2
80.3	650 (≈ 573 µg/mL)	–	–	O=C1C(=O)N(CC23CC4CC(CC(C4)C2)C3)C(=O)N1CCN(CCN1C(=O)C(=O)N(CC23CC4CC(CC(C4)C2)C3)C1=O)CCN1C(=O)C(=O)N(CC23CC4CC(CC(C4)C2)C3)C1=O
650	100 (≈ 71.9 µg/mL)	–	–	CCC(CC12CC3CC(CC(C3)C1)C2)N1C(=O)C(=O)N(CCCCCCCCN2C(=O)C(=O)N(C(CC)CC34CC5CC(CC(C5)C3)C4)C2=O)C1=O (stereo not given)
6.7	70 (≈ 50.4 µg/mL)	–	–	O=C(NCCN(CCNC(=O)NCC12CC3CC(CC(C3)C1)C2)CCNC(=O)NCC12CC3CC(CC(C3)C1)C2)NCC12CC3CC(CC(C3)C1)C2
–	100 (≈ 49.9 µg/mL)	3.4	–	O=C(NCCCCNC(=O)NCCC12CC3CC(CC(C3)C1)C2)NCCC12CC3CC(CC(C3)C1)C2
0.4	250 (≈ 125 µg/mL)	–	–	O=C(O)c1ccc(O[C@H]2CC[C@H](N3C(=O)C(=O)N(C45CC6CC(CC(Cl)(C6)C4)C5)C3=O)CC2)cc1
22.8	100 (≈ 41.1 µg/mL)	–	–	CC12CC3CC(C)(C1)CC(N1C(=O)C(=O)N(C4C5CC6CC(C5)CC4C6)C1=O)(C3)C2 (stereo not given)
3.8	110 (≈ 66.7 µg/mL)	–	–	O=C1C(=O)N(C23CC4CC(CC(C4)C2)C3)C(=O)N1CCCCCCCCN1C(=O)C(=O)N(C23CC4CC(CC(C4)C2)C3)C1=O
–	75 (≈ 41.6 µg/mL)	1.5	–	O=C(NCCCCCCCCNC(=O)NCCC12CC3CC(CC(C3)C1)C2)NCCC12CC3CC(CC(C3)C1)C2
92	1300 (≈ 825 µg/mL)	–	–	O=C1C(=O)N(CCC23CC4CC(CC(C4)C2)C3)C(=O)N1CCCCCCN1C(=O)C(=O)N(CCC23CC4CC(CC(C4)C2)C3)C1=O
1.6	120 (≈ 69.4 µg/mL)	–	–	O=C1C(=O)N(C23CC4CC(CC(C4)C2)C3)C(=O)N1CCCCCCN1C(=O)C(=O)N(C23CC4CC(CC(C4)C2)C3)C1=O
